# In ChEMBL document CHEMBL4513216, “Probing the Open Global Health Chemical Diversity Library for Multistage-Active Starting Points for Next-Generation Antimalarials” (ACS Infect Dis, 2020):
# Test: Toxicity liver stage against HepG2, at 10uM
# Assay type: cell-based
# Parameters: test concentration 10 uM, cell line HepG2-A16-CD81EGFP
# Settings: human, HepG2-A16-CD81EGFP cells; read-out: INHIBITION
# How it was run: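 Uninfected HepG2-A16-CD81EGFP cells, 3 × 10^3 per well, 1536-well, plated on prespotted compound at 10 μM final, parasite-free screening media added to match infected plates; puromycin 10 μM positive, DMSO 0.5% negative; run in parallel with 48 h PbLuc assay at 37 °C, 5% CO2; viability by CellTiter-Glo luminescence, normalized to controls.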
row,Structure (SMILES),cytotoxicity at 10 µM
1,CS(=O)(=O)N1CCN(Cc2c(O)ccc3oc4c(c23)CCCC4)CC1,1.01%
2,CC(C)N(CC(N)=O)Cc1cccc(Br)c1,-6.93%
3,O=C(Cn1ncc(N2CCCC2)cc1=O)Nc1ccc2nccnc2c1,1.83%
4,CCn1cc(S(=O)(=O)NC2CCCN(CCCc3ccccc3)C2)cn1 (stereo not given),8.08%
5,O=C(C1CC1)N1CCC2(COCc3cnc(NCc4ccco4)nc32)C1 (stereo not given),-1.08%
6,O=C1COC2(CCN(Cc3ccoc3)CC2)CN1CCn1cccn1,6.95%
7,Cn1cc(NC(=O)Nc2ccccn2)cc(Cl)c1=O,-7.82%
8,c1ccc(COCC2CN(Cc3ccsc3)Cc3nccn3C2)nc1 (stereo not given),-69.6%
9,COc1cccc(CNCc2c(C(C)C)nn(C)c2N(C)C)c1,-7.36%
10,Cc1cc2c(cc1C)C(NCc1nnc3n1CCCCC3)CCCO2 (stereo not given),0.873%
11,Cc1ccc(C(=O)N2CCC3(CC2)CC(N2CCCC2)C3)cc1,-0.77%
12,Cn1cnnc1CCNC(=O)c1cnn(Cc2ccccc2)c1,-0.722%
13,COCCOCC(=O)NCCCOC1CCCc2ccccc21 (stereo not given),4.15%
14,CNC(=O)[C@@]12CCC3(CCN(C(=O)COC)CC3)[C@@H]1CN(S(C)(=O)=O)C2,4.53%
15,COCc1ccccc1C(=O)N1CCCC(c2cc(C)[nH]n2)C1 (stereo not given),-23.2%
16,CCS(=O)(=O)Nc1cnn(Cc2cccc(C)c2)c1,0.724%
17,Cn1cccc1C(=O)N1CCC2(CCCN2Cc2ccccc2)CC1,0.929%
18,CC(C)c1cc(C2CCN(Cc3cc(F)cc(F)c3)CC2)[nH]n1,-7.46%
19,CC(C)NC(=O)N1CCC2(CC1)CC[C@@]1(C(=O)N(C)C)CN(C)C[C@@H]21,-108%
20,Cc1ccc(CCNC(=O)NCc2cccc(OC(F)F)c2)cn1,-2.66%
21,Cc1nc(C)n(CC(C)C(=O)N2CCC(NS(C)(=O)=O)CC2)n1 (stereo not given),-4.4%
22,Cc1nn(C)c(C)c1CN1CCN(CC2(O)CCCN(C)C2)CC1 (stereo not given),9.07%

row,Structure (SMILES),cytotoxicity at 10 µM
1,Cc1ccc(N2CCCc3sc(C(=O)NCc4cccnc4)nc32)nn1,-2.96%
2,O=C(CN1CCC(OCC2CCCO2)CC1)NCC(F)(F)F (stereo not given),-1.2%
3,Cc1cccc(C(=O)N2CCCN(Cc3cscn3)CC2)c1,-18.1%
4,CC(=O)N1CCC2(CC1)CN(C(C)C)c1ccc(F)cc12,-110%
5,O=C(C1SCCc2sccc21)N1CCN(C2CC2)C(=O)C1 (stereo not given),3.24%
6,Cn1cc(CN2CCc3onc(C(=O)Nc4cccnc4)c3C2)cn1,4.22%
7,CSCc1noc(CNC(=O)c2cc(C)c(C)[nH]c2=O)n1,0.355%
8,COc1ncccc1C(=O)Nc1ccccc1-c1ccc(=O)n(C)n1,-0.843%
9,Cc1noc(CN(Cc2cccc(C#N)c2)Cc2ccco2)n1,0.554%
10,Oc1ccc([C@H]2Oc3cc(O)cc(O)c3C[C@@H]2O)cc1,4.94%
11,Cc1ncnc2c1CCN(C(=O)CN(C)C)CC2,0.964%
12,CCN1CC(C(=O)N2CCN(c3cnn(C)c(=O)c3)CC2)CCC1=O (stereo not given),0.508%
13,O=C(c1ccccc1)N1CCN(CC2CCOc3ccccc3C2)CC1 (stereo not given),-0.966%
14,COCc1cnc2n1CCN(C(=O)c1ccc3ccccc3n1)C2C (stereo not given),-112%
15,Cn1cncc1CNC1CC2(CCN(S(C)(=O)=O)CC2)c2ccccc21 (stereo not given),1.55%
16,COc1ccc(CN2CCc3nnc(COCCN(C)C)n3CC2)cc1,4.5%
17,Cc1cc(CN(C)C(=O)CN2CCCCCC2=O)no1,7.41%
18,CCCOCC1CCN(C(=O)Cn2ncc(N3CCCC3)cc2=O)C1 (stereo not given),3.41%
19,CCN(CC)c1ncnc2c1CCN(c1ccc(C)nn1)CC2,-108%
20,Cc1nc(C)n(CCCNC(=O)C(C)n2ccnc2C(C)C)n1 (stereo not given),-4.97%
21,CS(=O)(=O)N1CCCC12CCCN(C(=O)c1ccc3[nH]ccc3c1)C2 (stereo not given),-140%
22,c1cnc(N2C[C@@H]3COC[C@]3(COCC3CCCC3)C2)nc1,-8.85%

row,Structure (SMILES),cytotoxicity at 10 µM
1,O=C(CCc1cccnc1)N(Cc1ccsc1)CC1CCCO1 (stereo not given),-11.5%
2,Cc1nn(CN(Cc2ccsc2)C2CC2)c(=O)c2noc(C)c12,-1.54%
3,CN(Cc1cc2n(n1)CCNC2)Cc1n[nH]c2c1CCC2,5.04%
4,CN1CCN(C2CCN(Cc3nc(-c4ccoc4)no3)CC2)C1=O,-2.83%
5,Cc1ccccc1N1CCCN(C(=O)c2nn(C)cc2Cl)CC1,-4.78%
6,C=C(C)COc1cccc(C(=O)N(CC)Cc2noc(C)n2)c1,-4.15%
7,CC(C)OC(=O)N1C[C@@H]2CC[C@H]1CN(Cc1cccnc1)C2,0.189%
8,CS(=O)(=O)c1ccc(CNC[C@H]2COCc3nc4cccnc4n32)cc1,-0.505%
9,COCCN1CCN(Cc2ccc3nsnc3c2)[C@H]2CS(=O)(=O)C[C@H]21,-5.94%
10,CCN1CC(C(=O)N(C)Cc2cc3cc(F)ccc3[nH]2)CC1=O (stereo not given),0.782%
11,O=S(=O)(C1CC1)N1C[C@@H]2CN(Cc3cccs3)CCO[C@@H]2C1,-134%
12,CCCNC(=O)COc1cc(C)c2c(C)nn(-c3ccc(C)cc3)c2n1,-0.217%
13,CN(CCc1noc(C2CC2)n1)C(=O)C1(N2CCCC2)CCCC1,-146%
14,CCOCc1nnc(NCc2cccc(C)c2)o1,16.3%
15,Cc1cc(-c2nnn(CCNS(C)(=O)=O)n2)ccc1F,-9.09%
16,Cc1ccc(S(=O)(=O)N2C[C@H]3C[C@H](NC(=O)c4cnn(C)c4)[C@H]3C2)cc1,76.4%
17,c1cnn(Cc2ccc(CN3CCC4(CCCNC4)C3)cc2)c1 (stereo not given),-3.71%
18,CC1=Nc2c(c(=O)[nH]n2C(C)C)C(c2cccs2)S1 (stereo not given),3.67%
19,O=C1N(Cc2cccc(F)c2F)CCCC1(O)CNC1CCCC1 (stereo not given),13.8%
20,Cc1c(C(=O)N2CCCC(n3cncn3)C2)cnn1C (stereo not given),-9.84%
21,CC1CCc2nn(CCNC(=O)Cc3ccccc3F)c(=O)cc2C1 (stereo not given),6.66%
22,COc1ccc2c(c1)CCCN2C(=O)CNCC1CN(C)CCO1 (stereo not given),4.78%

row,Structure (SMILES),cytotoxicity at 10 µM
1,O=C(C1CCOC1)N1C[C@H]2CN(Cc3ccncc3)C(=O)[C@H]2C1 (stereo not given in full),-105%
2,CCCC(=O)N1CCC2(CC1)OCCO2,5.22%
3,COc1ncccc1CNC(=O)NC1CCOc2ccccc21 (stereo not given),-7%
4,O=C(c1ccnnc1)N1CCn2cc(CN3CCCCC3)nc2C1,-74.9%
5,Cc1cc(C(=O)NCc2ccnc(OCC(F)(F)F)c2)on1,-9.63%
6,O=S(=O)(N1CCCCCC1)N1CCc2sccc2C1,-5.6%
7,CCCc1noc(CNc2cc(C[S+](C)[O-])ccc2Cl)n1 (stereo not given),-5.18%
8,CN(Cc1ccccc1F)C(C(N)=O)c1ccccc1 (stereo not given),-2.09%
9,Cc1oc(C)c(C(=O)Nc2ccccn2)c1C,-9.78%
10,CC(C)NC(=O)Nc1ccc(CNCc2ccc(OC(F)F)cc2)cc1,-3.95%
11,CN(Cc1ccsc1)C(=O)CN1CCc2c(ncn2C)C1,2.83%
12,Cc1cccnc1NC(=O)C1(n2cnnn2)CCCCC1,-2.43%
13,CC(C)(C)c1cc(CN2CC[C@@H](NC(=O)c3cccnc3)[C@H](O)C2)n[nH]1,-13.2%
14,CCOc1ccc(NC(=O)c2ccc(C#N)cc2C)cc1CO,-4.12%
15,COCc1cc(NCc2cccnc2Oc2ccc(C)nc2)ncn1,8.12%
16,CCOc1ccc(CCCC(=O)N2CC[C@H](NC(C)=O)C2)cc1C,-16%
17,Cc1cnn(CC2CCCN2C(=O)c2n[nH]c(=O)c3ccccc23)c1 (stereo not given),-21.9%
18,Fc1ccccc1OCCN1CCCCC1Cn1cncn1 (stereo not given),-18.9%
19,CCc1ncc2c(n1)CN(CC(=O)N1CCc3sccc3C1)CC2,4.83%
20,CCC(CC)C(=O)N1CCOC2(CNC2)C1,-0.184%
21,CCC[C@H]1CN(c2cncc(C(=O)N(C)C)n2)C[C@@H]1N(C)C,-7.83%
22,Cc1cc(NC(=O)N2CCCC2C(C)(C)O)c2ncccc2c1 (stereo not given),6.87%

row,Structure (SMILES),cytotoxicity at 10 µM
1,CCOC(=O)N1CCN(c2nc(N)c3ccccc3n2)CC1,-5.52%
2,CCn1c(C)nnc1CN(C)C1CCN(Cc2nccn2C)C1 (stereo not given),17.8%
3,CC[C@@]1(O)CCN(C(=O)c2ccc(CN3CCCCCC3)cc2)C[C@H]1O,8.44%
4,CC1COCCN1C(=O)c1ccc(=O)n(CCOc2ccccc2)n1 (stereo not given),-13.5%
5,CCN1C[C@@H]2[C@@H](OC)CCN(S(=O)(=O)c3ccccc3F)[C@@H]2C1,-0.902%
6,c1ccc(OC2C[C@@H]3CN(Cc4cnccn4)C[C@@H]3C2)cc1 (stereo not given in full),-5.92%
7,CC1COCCN1Cc1nc(-c2cccs2)no1 (stereo not given),-7.79%
8,Nc1nc(CCCNC(=O)c2ccccc2C2CCNC2)cs1 (stereo not given),-3.06%
9,O=c1[nH]nc2c(N3CCC(NC4CCOCC4)CC3)nccn12,7.19%
10,CN(C)c1cc2c(nn1)CCN(C(=O)c1cc3ccccc3o1)C2,-5.39%
11,Cc1cnn(CC2CN(c3cnc4ccccc4n3)CCO2)c1 (stereo not given),2.02%
12,CCn1ncc(Nc2[nH]cnc3nc(C)nc2-3)c1C,3.26%
13,O=S(=O)(C1CC1)N1CCCn2nnc(Cn3cccc3)c2C1,9.39%
14,Cn1cc(C2CC(=O)NC23CCN(Cc2cccc(F)c2)CC3)cn1 (stereo not given),7.13%
15,O=C([C@H]1C[C@H]2OCC[C@H]2N(Cc2ccncc2)C1)N1CCCCO1,-9.01%
16,COC1CCCN(Cc2cc(O)c3cc(C)cc(C)c3n2)C1 (stereo not given),3.54%
17,O=C(NCCc1ccncc1)[C@H]1CC[C@@H]2[C@@H](CCN2C2CCC2)O1,-2.3%
18,CCN1CCC(CC(=O)NCC(O)c2ccc3ccccc3c2)CC1 (stereo not given),-5.26%
19,Oc1ccc2oc3c(c2c1CN1CCOCC1)CCCC3,-0.499%
20,Cc1ccc(CN2CCC3(CCC3NS(=O)(=O)c3ccccc3)CC2)o1 (stereo not given),-2.97%
21,COCC1CN(C(=O)CNC(C)=O)Cc2ncnn2C1 (stereo not given),-12.4%
22,Cc1cc(C)c(CNC(=O)C(C)Oc2cccc(C#N)c2)c(=O)[nH]1 (stereo not given),7.42%
